Measured values as given in ChEMBL document CHEMBL1123566, “Synthesis and cardiac electrophysiological activity of 2- and 3-[(substituted phenyl)alkyl]quinuclidines. Structure-activity relationships” (1987).
Values joined by “and” are separate entries in the source; they are usually repeats but may differ in a detail not shown here. Identical values can stand only once.

Assays:
Canis familiaris [1] = species: Canis familiaris; test: In vitro electrophysiological evaluation in canine cardiac Purkinje fibres reported as % change for action potential duration at 10 uM at 0.1-100 uM concentration range; assay type: functional, Canis lupus familiaris, Purkinje fiber
How it was run: (§1)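 Canine cardiac Purkinje fibres, intracellular microelectrode recording, paced at a basic cycle length of 1 s. APD95 and Vmax read simultaneously. Compound: 10 mM stock in deionized water, diluted into Tyrode's solution, tested over the stated concentration range. Each fibre used once as its own control. Result is % change from control, given at 10 µM or as the maximum with its concentration. M = <10% decrease or an increase in Vmax.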

Canis familiaris [2] = test: Mean arterial blood pressure was determined by intraduodenal administration of two dosages of 30 mg/kg of compound in anesthetized dogs. Value was reported for experiment 1; assay type: functional, Canis lupus familiaris
How it was run: (§2)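 Anesthetized dogs received two intraduodenal doses, the second cumulative (low dose/high dose). Left ventricular FRP and CT were measured 15, 30 and 45 min after dosing. Heart rate and mean blood pressure were taken during nonpacing intervals. Values are percent change from control. The vehicle was 5% dextrose in water/tragacanth. Activity was defined as ≥12% prolongation of FRP or CT.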

Canis familiaris [3] = test: Heart rate was determined by intraduodenal administration of two dosages of 10 mg/kg of compound in anesthetized dogs. Value was reported for experiment 2; assay type: functional, Canis lupus familiaris
How it was run: (§3)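 Anesthetized dogs; compound given intraduodenally, generally as two doses, the second a cumulative (high) dose. LV functional refractory period and conduction time measured 15, 30 and 45 min after dosing; heart rate and blood pressure measured during nonpacing intervals. Values are % change from control, given per individual animal. Active if FRP or CT prolonged by ≥12%.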

Canis familiaris [4] = species: Canis familiaris; test: In vitro electrophysiological evaluation in canine cardiac occurred is 100 uM; assay type: functional; conditions: Canis lupus familiaris; Heart
Canis familiaris [5] = species: Canis familiaris; test: In vitro electrophysiological evaluation in canine cardiac Purkinje fibres reported as % change for action potential duration at a concentration of 10 uM; assay type: functional, Canis lupus familiaris, Purkinje fiber; how it was run: as §1
Canis familiaris [6] = species: Canis familiaris; test: In vitro electrophysiological evaluation in canine cardiac Purkinje fibres reported as percent change Vmax at 10 uM at concentration range of 1-100 uM.; assay type: functional; conditions: Canis lupus familiaris, Purkinje fiber; how it was run: as §1
Canis familiaris [7] = test: Conduction time was determined by intraduodenal administration of 30 mg/kg (high dose) of compound in anesthetized dogs. Value was reported for experiment 1; assay type: functional, Canis lupus familiaris; how it was run: as §3
Canis familiaris [8] = test: Heart rate was determined by intraduodenal administration of two dosages of 30 mg/kg of compound in anesthetized dogs. Value was reported for experiment 1; assay type: functional, Canis lupus familiaris; how it was run: as §3
Canis familiaris [9] = species: Canis familiaris; test: In vitro electrophysiological evaluation in canine cardiac ventricular muscle reported as % change for conduction time(CT) at 10 uM at 0.1-100 uM concentration range; Minimal (<10% decrease or increase in CT).; assay type: functional, Canis lupus familiaris, Muscle tissue
Canis familiaris [10] = test: Conduction time was determined by intraduodenal administration of 10 mg/kg (low dose) of compound in anesthetized dogs. Value was reported for experiment 1; assay type: functional, Canis lupus familiaris; how it was run: as §3
Canis familiaris [11] = test: Left ventricular refractory period was determined by intraduodenal administration of 30 mg/kg (high dose) of compound in anesthetized dogs. Value was reported for experiment 2; assay type: functional, Canis lupus familiaris, Cardiac ventricle; how it was run: as §2
Canis familiaris [12] = test: Conduction time was determined by intraduodenal administration of 30 mg/kg (high dose) of compound in anesthetized dogs. Value was reported for experiment 2; assay type: functional, Canis lupus familiaris; how it was run: as §3
Canis familiaris [13] = test: Heart rate was determined by intraduodenal administration of two dosages of 30 mg/kg of compound in anesthetized dogs. Value was reported for experiment 2; assay type: functional, Canis lupus familiaris; how it was run: as §3
Canis familiaris [14] = species: Canis familiaris; test: In vitro electrophysiological evaluation in canine cardiac Purkinje fibres reported as maximum percent change Vmax concentration range of 0.1-100 uM; Minimal (<10% decrease or increase in V max).; assay type: functional; conditions: Canis lupus familiaris; Purkinje fiber; how it was run: as §1
Canis familiaris [15] = species: Canis familiaris; test: In vitro electrophysiological evaluation in canine cardiac ventricular muscle reported as % change for the functional refractory period (FRP) at 10 uM at concentration range of 0.1-100 uM; design: species or system Canis lupus familiaris, Muscle tissue
How it was run: (§4)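 Canine right ventricle and papillary muscle strips in oxygenated Tyrode's solution, fitted with stimulating and recording electrodes. The extra-stimulus conduction-interval method was adapted for in vitro use. FRP and CT were read from a conduction-interval curve before and after various compound concentrations, and expressed as percent change from control. Compounds were taken from 10 mM deionized-water stock into Tyrode's. Each strip was used once as its own control.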

Canis familiaris [16] = test: Mean arterial blood pressure was determined by intraduodenal administration of two dosages of 10 mg/kg of compound in anesthetized dogs. Value was reported for experiment 2; assay type: functional, Canis lupus familiaris; how it was run: as §2
Canis familiaris [17] = species: Canis familiaris; test: (§5) In vitro electrophysiological activity in canine cardiac occurred is 10 uM; assay type: functional, Canis lupus familiaris, Heart
Canis familiaris [18] = species: Canis familiaris; test: In vitro electrophysiological evaluation in canine cardiac Purkinje fibres reported as percent change Vmax at 10 uM at concentration range of 0.1-100 uM; Minimal (<10% decrease or increase in V max).; assay type: functional, organism-based; conditions: Canis lupus familiaris, Purkinje fiber; how it was run: as §1
Canis familiaris [19] = test: Mean arterial blood pressure was determined by intraduodenal administration of two dosages of 30 mg/kg of compound in anesthetized dogs. Value was reported for experiment 2; assay type: functional, Canis lupus familiaris; how it was run: as §2
Canis familiaris [20] = species: Canis familiaris; test: as §5; assay type: functional, Canis lupus familiaris, Heart; remark: listed apart in the source
Canis familiaris [21] = species: Canis familiaris; test: In vitro electrophysiological evaluation in canine cardiac ventricular muscle reported as maximum % change for functional refractory period (FRP) at 0.1-100 uM concentration range; concentration at which it occurred is 100 uM; design: species or system Canis lupus familiaris, Muscle tissue; how it was run: as §4
Canis familiaris [22] = test: Conduction time was determined by intraduodenal administration of 10 mg/kg (low dose) of compound in anesthetized dogs. Value was reported for experiment 2; assay type: functional, Canis lupus familiaris; how it was run: as §3
Canis familiaris [23] = test: Left ventricular refractory period was determined by intraduodenal administration of 30 mg/kg (high dose) of compound in anesthetized dogs. Value was reported for experiment 1; assay type: functional, Canis lupus familiaris, Cardiac ventricle; how it was run: as §2
Canis familiaris [24] = test: Heart rate was determined by intraduodenal administration of two dosages of 10 mg/kg of compound in anesthetized dogs. Value was reported for experiment 1; assay type: functional, Canis lupus familiaris; how it was run: as §3
Canis familiaris [25] = species: Canis familiaris; test: In vitro electrophysiological evaluation in canine cardiac ventricular muscle reported as maximum % change for conduction time(CT) at 0.1-100 uM concentration range; Minimal (<10% decrease or increase in CT).; assay type: functional, Canis lupus familiaris, Muscle tissue; how it was run: as §4
Canis familiaris [26] = test: Mean arterial blood pressure was determined by intraduodenal administration of two dosages of 10 mg/kg of compound in anesthetized dogs. Value was reported for experiment 1; assay type: functional, Canis lupus familiaris; how it was run: as §2
Canis familiaris [27] = test: Left ventricular refractory period was determined by intraduodenal administration of 10 mg/kg (low dose) of compound in anesthetized dogs. Value was reported for experiment 1; assay type: functional, Canis lupus familiaris, Cardiac ventricle; how it was run: as §2
Canis familiaris [28] = test: Left ventricular refractory period was determined by intraduodenal administration of 10 mg/kg (low dose) of compound in anesthetized dogs. Value was reported for experiment 2; assay type: functional, Canis lupus familiaris, Cardiac ventricle; how it was run: as §2

Compound: CC(=O)C(CC1C(=O)C2CCN1CC2)C(=O)c1ccc([N+](=O)[O-])cc1.Cl (stereo not drawn)
- APD95 (Canis familiaris [1]): 29%
- Mean blood pressure (Canis familiaris [2]): 12%
- HR (Canis familiaris [3]): -36%
- Vmax (Canis familiaris [4]): -24%
- APD95 (Canis familiaris [5]): 28%
- Vmax (Canis familiaris [6]): -18%
- CT (Canis familiaris [7]): -3%
- HR (Canis familiaris [8]): -14%
- CT (Canis familiaris [9]): <10%
- CT (Canis familiaris [10]): -3%
- LV FRP (Canis familiaris [11]): 22%
- CT (Canis familiaris [12]): 11%
- HR (Canis familiaris [13]): -32%
- Vmax (Canis familiaris [14]): < 10%
- FRP (Canis familiaris [15]): 21% and 28%
- Mean blood pressure (Canis familiaris [16]): -39%
- APD95 (Canis familiaris [17]): 29%
- Vmax (Canis familiaris [18]): < 10%
- Mean blood pressure (Canis familiaris [19]): -30%
- APD95 (Canis familiaris [20]): 28%
- FRP (Canis familiaris [21]): 23% and 30%
- CT (Canis familiaris [22]): 9%
- LV FRP (Canis familiaris [23]): 13%
- HR (Canis familiaris [24]): -11%
- CT (Canis familiaris [25]): <10%
- Mean blood pressure (Canis familiaris [26]): 10%
- LV FRP (Canis familiaris [27]): 9%
- LV FRP (Canis familiaris [28]): 16%
